Experiments:
Hepatitis B virus [1] = assay: Antiviral activity against Hepatitis B virus infected in human HepG2.2.15 cells assessed as cell survival at 75 uM after 9 days (reference value: 100%); format: functional; conditions: HepG2 2.2.15, 216 h
In short: (§1)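 HepG2.2.15 cells (MEM, 10% FBS, 380 µg/ml G418, 37 °C, 5% CO2) seeded at 1×10^5 cells/ml, cultured 24 h, then exposed to various drug concentrations; drug-containing medium renewed every 3 d. OD read at 450 nm after 9 days; percent cell death calculated; CC50 = concentration killing 50% of cells. Means of at least two experiments.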

Hepatitis B virus [2] = assay: Antiviral activity against Hepatitis B virus infected in human HepG2.2.15 cells assessed as inhibition of HBsAg secretion at 75 uM after 3 days by ELISA; format: functional; conditions: HepG2 2.2.15, 72 h
In short: (§2)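 HepG2.2.15 cells (MEM, 10% FBS, 380 µg/ml G418) seeded at 1×10^5 cells/ml, held 24 h at 37 °C, then treated with various drug concentrations; medium with drug renewed every 3 d for up to 9 d. Culture medium sampled on days 3, 6 and 9, stored at -20 °C, and assayed for secreted antigen. Lamivudine as positive control; IC50 = 50% inhibition of secretion; means of at least two experiments.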

Hepatitis B virus [3] = assay: Antiviral activity against Hepatitis B virus infected in human HepG2.2.15 cells assessed as inhibition of HBeAg secretion at 150 uM after 9 days by ELISA; format: functional; conditions: HepG2 2.2.15, 216 h; in short: as §2
[4] = Cytotoxicity against human HepG2.2.15 cells assessed as cell death after 9 days by MTT assay; format: cell-based, HepG2 2.2.15; in short: as §1
Hepatitis B virus [5] = assay: Antiviral activity against Hepatitis B virus infected in human HepG2.2.15 cells assessed as inhibition of HBsAg secretion at 150 uM after 6 days by ELISA; format: functional; conditions: HepG2 2.2.15, 144 h; in short: as §2
Hepatitis B virus [6] = assay: Antiviral activity against Hepatitis B virus infected in human HepG2.2.15 cells assessed as inhibition of HBeAg secretion at 75 uM after 9 days by ELISA; format: functional; conditions: HepG2 2.2.15, 216 h; in short: as §2
Hepatitis B virus [7] = assay: Antiviral activity against Hepatitis B virus infected in human HepG2.2.15 cells assessed as inhibition of HBsAg secretion at 75 uM after 6 days by ELISA; format: functional; conditions: HepG2 2.2.15, 144 h; in short: as §2
Hepatitis B virus [8] = assay: Antiviral activity against Hepatitis B virus infected in human HepG2.2.15 cells assessed as inhibition of HBsAg secretion by ELISA; format: functional, organism-based; conditions: HepG2 2.2.15; in short: as §2
Hepatitis B virus [9] = assay: Antiviral activity against Hepatitis B virus infected in human HepG2.2.15 cells assessed as cell survival at 37.5 uM after 9 days (reference value: 100%); format: functional; conditions: HepG2 2.2.15, 216 h; in short: as §1
Hepatitis B virus [10] = assay: Antiviral activity against Hepatitis B virus infected in human HepG2.2.15 cells assessed as inhibition of HBsAg secretion at 37.5 uM after 3 days by ELISA; format: functional; conditions: HepG2 2.2.15, 72 h; in short: as §2
Hepatitis B virus [11] = assay: Antiviral activity against Hepatitis B virus infected in human HepG2.2.15 cells assessed as inhibition of HBeAg secretion at 300 uM after 3 days by ELISA; format: functional; conditions: HepG2 2.2.15, 72 h; in short: as §2
Hepatitis B virus [12] = assay: Antiviral activity against Hepatitis B virus infected in human HepG2.2.15 cells assessed as inhibition of HBsAg secretion at 75 uM after 9 days by ELISA; format: functional; conditions: HepG2 2.2.15, 216 h; in short: as §2
Hepatitis B virus [13] = assay: Antiviral activity against Hepatitis B virus infected in human HepG2.2.15 cells assessed as inhibition of HBeAg secretion at 150 uM after 3 days by ELISA; format: functional; conditions: HepG2 2.2.15, 72 h; in short: as §2
Hepatitis B virus [14] = assay: Antiviral activity against Hepatitis B virus infected in human HepG2.2.15 cells assessed as inhibition of HBeAg secretion at 150 uM after 6 days by ELISA; format: functional; conditions: HepG2 2.2.15, 144 h; in short: as §2
Hepatitis B virus [15] = assay: Antiviral activity against Hepatitis B virus infected in human HepG2.2.15 cells assessed as inhibition of HBsAg secretion at 150 uM after 3 days by ELISA; format: functional; conditions: HepG2 2.2.15, 72 h; in short: as §2
Hepatitis B virus [16] = assay: Antiviral activity against Hepatitis B virus infected in human HepG2.2.15 cells assessed as inhibition of HBeAg secretion at 75 uM after 6 days by ELISA; format: functional; conditions: HepG2 2.2.15, 144 h; in short: as §2
Hepatitis B virus [17] = assay: Antiviral activity against Hepatitis B virus infected in human HepG2.2.15 cells assessed as cell survival at 300 uM after 9 days (reference value: 100%); format: functional; conditions: HepG2 2.2.15, 216 h; in short: as §1
Hepatitis B virus [18] = assay: Antiviral activity against Hepatitis B virus infected in human HepG2.2.15 cells assessed as inhibition of HBeAg secretion at 37.5 uM after 6 days by ELISA; format: functional; conditions: HepG2 2.2.15, 144 h; in short: as §2
Hepatitis B virus [19] = assay: Antiviral activity against Hepatitis B virus infected in human HepG2.2.15 cells assessed as inhibition of HBeAg secretion at 37.5 uM after 9 days by ELISA; format: functional; conditions: HepG2 2.2.15, 216 h; in short: as §2
Hepatitis B virus [20] = assay: Antiviral activity against Hepatitis B virus infected in human HepG2.2.15 cells assessed as inhibition of HBsAg secretion at 300 uM after 3 days by ELISA; format: functional; conditions: HepG2 2.2.15, 72 h; in short: as §2
Hepatitis B virus [21] = assay: Antiviral activity against Hepatitis B virus infected in human HepG2.2.15 cells assessed as inhibition of HBeAg secretion at 300 uM after 6 days by ELISA; format: functional; conditions: HepG2 2.2.15, 144 h; in short: as §2
Hepatitis B virus [22] = assay: Antiviral activity against Hepatitis B virus infected in human HepG2.2.15 cells assessed as inhibition of HBeAg secretion by ELISA; format: functional, organism-based; conditions: HepG2 2.2.15; in short: as §2
Hepatitis B virus [23] = assay: Antiviral activity against Hepatitis B virus infected in human HepG2.2.15 cells assessed as inhibition of HBsAg secretion at 37.5 uM after 9 days by ELISA; format: functional; conditions: HepG2 2.2.15, 216 h; in short: as §2
Hepatitis B virus [24] = assay: Antiviral activity against Hepatitis B virus infected in human HepG2.2.15 cells assessed as inhibition of HBsAg secretion at 150 uM after 9 days by ELISA; format: functional; conditions: HepG2 2.2.15, 216 h; in short: as §2
[25] = Selectivity index, ratio of CC50 for human HepG2.2.15 cells to IC50 for Hepatitis B virus infected in human HepG2.2.15 cells assessed as inhibition of HBsAg secretion; format: functional
In short: (§3)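 Selectivity index computed as CC50/IC50, with CC50 from cell death of HepG2.2.15 cells after 9 days of treatment (OD 450 nm) and IC50 from 50% inhibition of HBeAg or HBsAg secretion in the same cells; medium with drug renewed every 3 d.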

Hepatitis B virus [26] = assay: Antiviral activity against Hepatitis B virus infected in human HepG2.2.15 cells assessed as inhibition of HBeAg secretion at 300 uM after 9 days by ELISA; format: functional; conditions: HepG2 2.2.15, 216 h; in short: as §2
[27] = Selectivity index, ratio of CC50 for human HepG2.2.15 cells to IC50 for Hepatitis B virus infected in human HepG2.2.15 cells assessed as inhibition of HBeAg secretion; format: functional; in short: as §3
Hepatitis B virus [28] = assay: Antiviral activity against Hepatitis B virus infected in human HepG2.2.15 cells assessed as inhibition of HBsAg secretion at 300 uM after 6 days by ELISA; format: functional; conditions: HepG2 2.2.15, 144 h; in short: as §2
Hepatitis B virus [29] = assay: Antiviral activity against Hepatitis B virus infected in human HepG2.2.15 cells assessed as inhibition of HBeAg secretion at 75 uM after 3 days by ELISA; format: functional; conditions: HepG2 2.2.15, 72 h; in short: as §2
Hepatitis B virus [30] = assay: Antiviral activity against Hepatitis B virus infected in human HepG2.2.15 cells assessed as inhibition of HBsAg secretion at 37.5 uM after 6 days by ELISA; format: functional; conditions: HepG2 2.2.15, 144 h; in short: as §2
Hepatitis B virus [31] = assay: Antiviral activity against Hepatitis B virus infected in human HepG2.2.15 cells assessed as inhibition of HBsAg secretion at 300 uM after 9 days by ELISA; format: functional; conditions: HepG2 2.2.15, 216 h; in short: as §2
Hepatitis B virus [32] = assay: Antiviral activity against Hepatitis B virus infected in human HepG2.2.15 cells assessed as cell survival at 150 uM after 9 days (reference value: 100%); format: functional; conditions: HepG2 2.2.15, 216 h; in short: as §1
Hepatitis B virus [33] = assay: Antiviral activity against Hepatitis B virus infected in human HepG2.2.15 cells assessed as inhibition of HBeAg secretion at 37.5 uM after 3 days by ELISA; format: functional; conditions: HepG2 2.2.15, 72 h; in short: as §2

IC50 (Hepatitis B virus [8]) | IC50 (Hepatitis B virus [22]) | SMILES | viability at 75 µM (Hepatitis B virus [1]) | inhibition at 75 µM (Hepatitis B virus [2]) | inhibition at 150 µM (Hepatitis B virus [3]) | CC50 at 216 h [4] | inhibition at 150 µM (Hepatitis B virus [5]) | inhibition at 75 µM (Hepatitis B virus [6]) | inhibition at 75 µM (Hepatitis B virus [7]) | viability at 37.5 µM (Hepatitis B virus [9]) | inhibition at 37.5 µM (Hepatitis B virus [10]) | inhibition at 300 µM (Hepatitis B virus [11]) | inhibition at 75 µM (Hepatitis B virus [12]) | inhibition at 150 µM (Hepatitis B virus [13]) | inhibition at 150 µM (Hepatitis B virus [14]) | inhibition at 150 µM (Hepatitis B virus [15]) | inhibition at 75 µM (Hepatitis B virus [16]) | viability at 300 µM (Hepatitis B virus [17]) | Ratio CC50/IC50 [25] | Ratio CC50/IC50 [27] | other results
197 µM | 209 µM | COc1cc(/C=C/C(=O)O/N=C/c2cccs2)cc(OC)c1OC | 93.4% | 26.3% | 46.3% | 857 µM | 44.4% | 31.6% | 30.6% | 100% | 17.1% | 15.3% | 30.9% | 11.3% | 28.2% | 35.6% | 20.9% | 79.9% | 4.36 | 4.1 | inhibition at 37.5 µM (Hepatitis B virus [18]): 17.1%; inhibition at 37.5 µM (Hepatitis B virus [19]): 20.6%; inhibition at 300 µM (Hepatitis B virus [20]): 44.7%; inhibition at 300 µM (Hepatitis B virus [21]): 33.1%; inhibition at 37.5 µM (Hepatitis B virus [23]): 24.8%; inhibition at 150 µM (Hepatitis B virus [24]): 46.4%; inhibition at 300 µM (Hepatitis B virus [26]): 55.1%; inhibition at 300 µM (Hepatitis B virus [28]): 56%; inhibition at 75 µM (Hepatitis B virus [29]): 8.64%; inhibition at 37.5 µM (Hepatitis B virus [30]): 21.9%; inhibition at 300 µM (Hepatitis B virus [31]): 57.7%; viability at 150 µM (Hepatitis B virus [32]): 92.6%
74.4 µM | 105 µM | COc1cc(/C=C/C(=O)O/N=C/c2cccs2)cc2c1OCO2 | 107% | 35.5% | 57.9% | 677 µM | 50.7% | 48.9% | 37.4% | 119% | 19.1% | 41.9% | 56.1% | 33.8% | 40% | 46.6% | 33.8% | 95.6% | 9.1 | 6.47 | inhibition at 37.5 µM (Hepatitis B virus [18]): 16.1%; inhibition at 37.5 µM (Hepatitis B virus [33]): 12.7%; inhibition at 37.5 µM (Hepatitis B virus [19]): 29.2%; inhibition at 300 µM (Hepatitis B virus [20]): 59.3%; inhibition at 300 µM (Hepatitis B virus [21]): 51.1%; inhibition at 37.5 µM (Hepatitis B virus [23]): 29.7%; inhibition at 150 µM (Hepatitis B virus [24]): 68.2%; inhibition at 300 µM (Hepatitis B virus [26]): 65.8%; inhibition at 300 µM (Hepatitis B virus [28]): 67.3%; inhibition at 75 µM (Hepatitis B virus [29]): 25.6%; inhibition at 37.5 µM (Hepatitis B virus [30]): 23.3%; inhibition at 300 µM (Hepatitis B virus [31]): 77.9%; viability at 150 µM (Hepatitis B virus [32]): 97.5%
387 µM | 469 µM | O/N=C/c1ccccn1 |  |  |  | 402 µM |  |  |  |  |  |  |  |  |  |  |  |  | 1.04 | 0.86 | 
354 µM | 431 µM | O/N=C/c1cccs1 [2-THIOPHENECARBOXALDEHYDE OXIME] |  |  |  | 562 µM |  |  |  |  |  |  |  |  |  |  |  |  | 1.59 | 1.3 | 

From ChEMBL document CHEMBL3576819, “Design, synthesis, biological evaluation and molecular docking studies of phenylpropanoid derivatives as potent anti-hepatitis B virus agents” (Eur J Med Chem, 2015)
